Among the data in PubChem BioAssay AID588423 (The Scripps Research Institute Molecular Screening Center, 2011) are IC50 values, retold here.

The target of this assay is Protein-arginine deiminase type-4 (Homo sapiens) (UniProt Q9UM07). Put plainly: PAD4 enzyme inhibition potency, late-stage follow-up, biochemical, BAEE substrate, citrulline absorbance, 0-15 µM range (AID 588423). The following applies: recombinant PAD4, BAEE citrulline colorimetric absorbance. The essentials:
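Schedule: 15 min compound preincubation, 15 min BAEE reaction, 37 °C | Material: Recombinant human PAD4 enzyme | Quantity: 0.2 µM PAD4 enzyme | Technique: Colorimetric absorbance of citrulline at 540 nm | Buffer or medium: Tris-HCl pH 7.6 with 2 mM DTT, 10 mM CaCl2 | Also added: BAEE substrate at 10 mM | Repeats: Two trials per dose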

Calls of active or inactive are those of the source.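 The calls were made as follows: active = IC50 at or below 1 µM; inactive = the rest.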

Protein-arginine deiminase type-4 (Homo sapiens), sequence (Q9UM07 whole entry, looked up): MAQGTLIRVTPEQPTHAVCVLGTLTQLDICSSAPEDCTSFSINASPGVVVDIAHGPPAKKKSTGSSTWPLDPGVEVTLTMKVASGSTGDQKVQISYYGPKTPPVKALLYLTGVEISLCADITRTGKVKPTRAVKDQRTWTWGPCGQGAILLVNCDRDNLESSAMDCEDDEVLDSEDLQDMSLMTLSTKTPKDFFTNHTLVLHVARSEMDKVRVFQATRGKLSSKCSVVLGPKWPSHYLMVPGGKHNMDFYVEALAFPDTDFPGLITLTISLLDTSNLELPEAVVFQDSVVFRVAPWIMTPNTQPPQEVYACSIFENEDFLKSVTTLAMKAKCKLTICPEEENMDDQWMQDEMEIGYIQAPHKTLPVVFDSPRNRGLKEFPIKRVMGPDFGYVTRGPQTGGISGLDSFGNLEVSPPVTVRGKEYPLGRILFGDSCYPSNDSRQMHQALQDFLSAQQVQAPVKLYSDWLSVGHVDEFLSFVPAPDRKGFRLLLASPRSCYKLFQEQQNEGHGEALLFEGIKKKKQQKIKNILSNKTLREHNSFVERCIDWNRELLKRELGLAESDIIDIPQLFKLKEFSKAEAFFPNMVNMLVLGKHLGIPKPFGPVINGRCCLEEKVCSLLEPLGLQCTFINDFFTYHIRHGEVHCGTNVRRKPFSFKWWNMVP

On to `O=C1C(O)=C(O)C(=O)c2ncccc21`, for which the IC50 result is “inactive”.
